Bioassay records (PubChem)
Only a selection was taken, and hits are over-represented in it overall.
PGC1a Ac signal: raises PGC1a acetylation signal in U2OS cells | activation, % at 15.6 µM | actives 0.21% (n = 350,000) | U2OS PGC1a acetylation AlphaScreen, overnight;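 active = every replicate reaching activation of at least 50%, whatever the mean replicate activation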;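 note: hits raise the AlphaScreen acetylation signal above neutral controls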
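System: Flag-PGC1a/GCN5 U2OS cells | Quantity: 7000 cells/well | Times: Overnight compound treatment, 37 °C | Measured by: AlphaScreen proximity luminescence, anti-acetyl-lysine antibody | Dosing: One concentration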
Numbers without * were called inactive.

SMILES | PGC1a Ac signal
O=C(Nc1nc(-c2ccccn2)cs1)c1ccccc1-n1cnnn1 | -43
Cn1c(SC2=CS(=O)(=O)c3ccccc32)nc2ccccc21 | 260*
COc1ccccc1/C=C/c1nc2ccc(OC(C)=O)cc2c(=O)o1 | -40
C#CCN1C(=O)C(O)(CC(=O)c2ccc(OC)c(OC)c2)c2ccccc21 (stereo not drawn) | -43
O=C(O)CCCC(=O)Nc1ccc(Br)cc1C(=O)O | 50*
CC(C)[C@H](NC(=O)NCc1cccs1)C(=O)O | -85
O=C(O)COc1ccc(/C=C2/SC(=S)N(Cc3ccccc3)C2=O)cc1 | -72
Cc1noc(C)c1NC(=O)N(C)C[C@H]1OCCCC[C@@H](C)Oc2ccc(NC(=O)Cc3ccccc3)cc2C(=O)N([C@@H](C)CO)C[C@@H]1C | -44
COC(=O)c1cccc2c1-c1ccccc1/C2=N/O | -75
O=C(CSc1nc(NS(=O)(=O)c2ccccc2)cc(=O)[nH]1)Nc1ccc(F)cc1 | 69*
COC1=CC(=O)c2c(ccc3ncnc(N)c23)C1=O | -66
CCOc1ccc2c(c1)C(C)=CC(C)(C)N2S(=O)(=O)c1ccc(C)cc1 | 64*
CCCNC(=O)c1nnsc1S(=O)(=O)c1ccc(Cl)cc1 | 82*
Nc1nccc(-c2ccc(-n3cnc4ccccc43)cc2)n1 | -44
CNC(=O)c1nnsc1S(=O)c1ccc(Cl)cc1 (stereo not drawn) | 117*
O=C(C[C@H]1CC[C@H](NC(=O)C2CCC2)[C@@H](CO)O1)NCC1CC1 | -57
CCOC(=O)Cn1cnc2scc(-c3ccccc3)c2c1=O | -43
Cc1cc(C)cc(NC(=O)c2ccc([N+](=O)[O-])o2)c1 | 247*
O=C(NC(=S)Nc1cccc(Cl)c1N1CCCCC1)c1ccco1 | 104*
COc1ccc(NCc2nnc(SCC(=O)Nc3cc(C)cc(C)c3)o2)cc1 | -52
CCc1ccc(-c2cn3nc(-c4ccccc4)cnc3n2)cc1 | -45
CCn1c(COc2ccc(=O)n(-c3ccccc3)n2)nnc1SCc1ccc(C)cc1 | -46
Cc1occc1C(=O)N/N=C/C(Br)=C/c1ccccc1 | 164*
O=CNc1ccc2c(c1)Cc1cc([N+](=O)[O-])ccc1-2 | 54*
Cc1ccc(S(=O)(=O)N(C)C[C@H]2Oc3ccc(NC(=O)CCC(F)(F)F)cc3C(=O)N([C@H](C)CO)C[C@@H]2C)cc1 | -48
SMILES | PGC1a Ac signal
CN(C)c1ccc(Sc2ccc3nc(N)nc(N)c3c2)cc1 | -46
Cc1ccccc1-c1nc(SCc2ccccn2)c2c(=O)n(C)c(=O)n(C)c2n1 | -50
COc1cccc(-n2c(-c3cccc(S(=O)(=O)N(C)C)c3)n[nH]c2=S)c1 | -56
Nn1cnnc1N/N=C/c1ccc(Cl)c([N+](=O)[O-])c1 | -53
COc1cccc(-c2cc(C(=O)NCCCn3ccnc3)no2)c1 | 80*
COc1ccc(-c2ccc(C3[C@@H]4CN(Cc5cc(OC)cc(OC)c5)C[C@H]3N4)cc2)cc1 (stereo partly drawn) | 121*
CC/C(=C(\c1ccc(O)cc1)c1ccc(OCCN(C)C)cc1)c1ccccc1 | 63*
CCOc1ccc(Nc2ncnc3ccc([N+](=O)[O-])cc23)cc1 | -50
CC(C)CC#Cc1ccc2c(c1)O[C@H](CN(C)Cc1ccccc1)[C@H](C)CN([C@@H](C)CO)S2(=O)=O | -48
Cc1cc(=O)n2[nH]c(=O)c(N=Nc3ccccc3)c2[nH]1 | -44
CCCSCC(=O)Nc1ncc2c(n1)-c1ccccc1CC2 | -45
CCN1C(=O)CCCc2ccccc21 | -68
CCCNC(=O)COC(=O)c1ccccc1C(=O)c1ccc(Cl)c([N+](=O)[O-])c1 | 127*
COc1ccc(-c2ccc(OC)cc2C(=O)O)cc1 | 70*
Cc1ccccc1-c1ccc2c(c1)O[C@H](CN(C)Cc1ccncc1)[C@@H](C)CN([C@@H](C)CO)S2(=O)=O | 57*
Nc1nc(F)nc2c1ncn2[C@@H]1O[C@H](CO)[C@@H](O)[C@H]1O | -83
O=C(Nc1cccc(S(=O)(=O)N2CCOCC2)c1)c1ccco1 | 67*
CC1=CC=CC2=NC(=O)CC(C)(C(=O)N(CC(=O)NC3CCCC3)c3ccccc3C)N12 (stereo not drawn) | 54*
COc1ccccc1C1c2c(C)nn(-c3ccccc3)c2NC(=O)C1NC(=O)c1ccccc1 (stereo not drawn) | -48
CCOC(=O)CN1C(=O)C(Sc2n[nH]c(-c3ccc(C)cc3)n2)CCc2ccccc21 (stereo not drawn) | 59*
CCc1nc(N)nc(N)c1-c1ccc(Cl)cc1 | -48
Cn1c(C(C#N)C(=O)c2sc3ccccc3c2Cl)nc2ccccc21 (stereo not drawn) | -50
COC(=O)/C(=C\Nc1cccc(Cl)c1C)c1ncc(C(F)(F)F)cc1Cl | -41
CC(=O)Nc1cc(C(=O)OCc2cccc([N+](=O)[O-])c2)ccc1C | -49
CSc1ncccc1C(=O)N1CCN(C(=O)c2ccccc2)CC1 | -44
SMILES | PGC1a Ac signal
C[C@@H]1CN([C@H](C)CO)C(=O)c2cc(C#CC(C)(C)O)cnc2O[C@H]1CN(C)C(=O)c1ccccc1F | -50
CCCNC(=O)CN(C)C(=O)c1n[nH]c2ccccc12 | -43
CCCCCCC(=O)Nc1ccc(C(=O)N/N=C/c2cccnc2)cc1 | 417*
CCOC(=O)c1[nH]c2ccc(OC)cc2c1NC(=O)c1ccc2c(c1)OCO2 | 55*
Cc1ccccc1CS(=O)(=O)c1nnc([C@H](Cc2ccccc2)NC(=O)OC(C)(C)C)o1 | -55
Cc1c(Cl)cccc1Nc1ncccc1C(=O)O | -56
Cc1ccc(-n2nc3ccc(N)cc3n2)cc1 | -52
Cn1nc([N+](=O)[O-])nc1S(C)(=O)=O | 95*
COc1ccc(S(=O)(=O)N(Cc2cc3ccc(OC)cc3[nH]c2=O)CC2COCCO2)cc1 (stereo not drawn) | -45
COc1cc(C(C)=O)ccc1OCC(O)CN1CCN(c2ccc(C)c(C)c2)CC1 (stereo not drawn) | -40
Cc1ccc(NC(=O)c2ccccc2)cc1-n1cnnn1 | -40
CC(=O)NC(=S)Nc1ccc(NC(=O)COc2ccc(Cl)cc2Cl)cc1 | 76*
C[C@H]1CN([C@@H](C)CO)C(=O)c2cccc(NC(=O)Nc3ccc(C(F)(F)F)cc3)c2O[C@H]1CN(C)C(=O)Nc1cccc2ccccc12 | -47
CCNc1nc(Oc2ccc(C#N)cc2)cc(C(F)(F)F)n1 | -42
Cc1cccc(CS(=O)(=O)c2nnc([C@H](Cc3ccccc3)NC(=O)OC(C)(C)C)o2)c1 | -60
O=C(NC[C@@H]1N[C@@H](CO)[C@H]1c1ccc(C2=CCCCC2)cc1)c1ccc(F)cc1 | 66*
